Data reported in ChEMBL document CHEMBL4330067, “Synthesis and mechanistic studies of diketo acids and their bioisosteres as potential antibacterial agents” (Eur J Med Chem, 2019).
Converted amounts (≈) assume the structure as drawn.

What was measured:
Enterococcus faecalis [1] = experiment: Inhibition of Enterococcus faecalis methionine aminopeptidase 1A at 100 uM using Met-AMC as substrate relative to control
Outline: (§1)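 Purified MetAP at 4 µM in 50 mM HEPES with 150 mM KCl and CoCl2 at 3 molar equivalents of enzyme. pH 7.5 for SpMetAP1a and EfMetAP1a, pH 8.0 for HsMetAP1b. Substrate L-Met-AMC at 50, 100 and 150 µM. Compounds (10 mM DMSO stocks) tested over 1 to 120 µM for % inhibition; Ki by Dixon method.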

Streptococcus pneumoniae [2] = experiment: Inhibition of Streptococcus pneumoniae methionine aminopeptidase 1A at 100 uM using Met-AMC as substrate relative to control; outline: as §1
[3] = Inhibition of Mycobacterium tuberculosis methionine aminopeptidase 1C using Met-AMC as substrate by Dixon method
Homo sapiens = species on record: Homo sapiens; experiment: Inhibition of human methionine aminopeptidase 1B at 100 uM using Met-AMC as substrate relative to control; outline: as §1
[4] = system: Mycobacterium tuberculosis; experiment: Inhibition of Mycobacterium tuberculosis methionine aminopeptidase 1C at 100 uM using Met-AMC as substrate relative to control
Outline: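 Purified MtMetAP1c (4 µM) in 50 mM Hepes pH 7.5 with 150 mM KCl and CoCl2 at three molar equivalents of enzyme. Substrate was L-Met-AMC at 50, 100 or 150 µM. Compounds came from 10 mM DMSO stocks. Percent inhibition was taken against the uninhibited control.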

Escherichia coli = experiment: Antibacterial activity against Escherichia coli ATCC 25922 after 24 hrs by broth dilution assay; assay type: functional; conditions: ATCC 25922, 24 h
Outline: (§2)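 Broth dilution per NCCLS in nutrient broth, serial dilutions 1000 to 7.8 µg/mL, DMSO below 4% final. Inoculum approx. 2.5×10⁶ cells/mL, 37 °C with shaking at 150 rpm for 24 h. MIC taken as the lowest concentration with no visible growth. Ciprofloxacin served as positive control.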

Enterococcus faecalis [5] = experiment: Antibacterial activity against Enterococcus faecalis MTCC 439 after 24 hrs by broth dilution assay; assay type: functional; conditions: MTCC 439, 24 h; outline: as §2
Klebsiella pneumoniae = experiment: Antibacterial activity against Klebsiella pneumoniae ATCC 700603 after 24 hrs by broth dilution assay; assay type: functional; conditions: Klebsiella pneumoniae, 700603, 24 h; outline: as §2
Salmonella typhimurium = experiment: Antibacterial activity against Salmonella typhimurium MTCC 3224 after 24 hrs by broth dilution assay; assay type: functional, Salmonella enterica subsp. enterica serovar Typhimurium; conditions: Salmonella enterica, MTCC 3224, 24 h; outline: as §2
Streptococcus pneumoniae [6] = experiment: Antibacterial activity against Streptococcus pneumoniae MTCC 655 after 24 hrs by broth dilution assay; assay type: functional; conditions: MTCC 655, 24 h; outline: as §2
Pseudomonas aeruginosa = experiment: Antibacterial activity against Pseudomonas aeruginosa MTCC 2453 after 24 hrs by broth dilution assay; assay type: functional; conditions: MTCC 2453, 24 h; outline: as §2
[7] = Inhibition of human methionine aminopeptidase 1B using Met-AMC as substrate by Dixon method; outline: as §1
[8] = Inhibition of Enterococcus faecalis methionine aminopeptidase 1A using Met-AMC as substrate by Dixon method; outline: as §1
[9] = Inhibition of Streptococcus pneumoniae methionine aminopeptidase 1A using Met-AMC as substrate by Dixon method; outline: as §1

| SMILES | inhibition (Enterococcus faecalis [1]) [%] | inhibition (Streptococcus pneumoniae [2]) [%] | Ki [3] [µM] | inhibition (Homo sapiens) [%] | inhibition [4] [%] | MIC (Escherichia coli) [µg/mL] | MIC (Enterococcus faecalis [5]) [µg/mL] | MIC (Klebsiella pneumoniae) [µg/mL] | MIC (Salmonella typhimurium) [µg/mL] | MIC (Streptococcus pneumoniae [6]) [µg/mL] | MIC (Pseudomonas aeruginosa) [µg/mL] | Ki [7] [µM] | Ki [8] [µM] | Ki [9] [µM] |
| --- | --- | --- | --- | --- | --- | --- | --- | --- | --- | --- | --- | --- | --- | --- |
| C[C@@H](NC(=O)c1cc(-c2ccc(Cl)cc2)no1)C(=O)O | 23.6 | 43.7 | 94.6 | 47.2 | 51.7 | – | – | – | – | – | – | – | – | – |
| Cc1c(-c2cc(C(=O)N[C@H](C)C(=O)O)on2)oc2ccc(Br)cc12 | 34.6 | 42.8 | – | 93.4 | 33.2 | 500 (≈ 1270 µM) | 125 (≈ 318 µM) | > 1000 | 500 (≈ 1270 µM) | 250 (≈ 636 µM) | 1000 (≈ 2540 µM) | 3.11 | – | – |
| CCOC(=O)/C(O)=C/C(=O)c1oc2ccc(Br)cc2c1C | 93.3 | 73 | 18.2 | 86 | 91.6 | 250 (≈ 708 µM) | 250 (≈ 708 µM) | 500 (≈ 1420 µM) | 1000 (≈ 2830 µM) | 250 (≈ 708 µM) | 1000 (≈ 2830 µM) | 19.8 | 10.8 | 68.2 |
| Cc1ccccc1C(=O)/C=C(\O)C(=O)N[C@H](C)C(=O)O | 63.2 | 58 | – | 59.2 | 47.7 | 1000 (≈ 3610 µM) | 500 (≈ 1800 µM) | 1000 (≈ 3610 µM) | 1000 (≈ 3610 µM) | 500 (≈ 1800 µM) | 1000 (≈ 3610 µM) | 54 | 64 | 59.9 |
| Cc1c(-c2cc(C(=O)O)on2)oc2ccc(Br)cc12 | 40.3 | 43.2 | – | 47.3 | 39.1 | – | – | – | – | – | – | – | – | – |
| Cc1c(C(=O)/C=C(\O)C(=O)O)oc2ccc(Br)cc12 | 91.9 | 93.4 | 26.3 | 88.2 | 93.5 | 1000 (≈ 3080 µM) | 62.5 (≈ 192 µM) | 1000 (≈ 3080 µM) | 500 (≈ 1540 µM) | 62.5 (≈ 192 µM) | 125 (≈ 384 µM) | 32.7 | 17.7 | 27.5 |
| Cc1ccccc1-c1cc(C(=O)O)on1 | 32 | 42.4 | – | 49 | 43.7 | – | – | – | – | – | – | 104 | – | – |
| CCOC(=O)c1cc(-c2oc3ccc(Br)cc3c2C)no1 | 21.1 | 40.6 | – | 43.6 | 41.3 | – | – | – | – | – | – | – | – | – |
| O=C(O)c1cc(-c2ccc(Cl)cc2)no1 | 20 | 39.7 | 71.8 | 43.9 | 58.2 | – | – | – | – | – | – | – | – | – |
| CCOC(=O)c1cc(-c2ccccc2C)no1 | 27.6 | 41.4 | – | 48.9 | 47.1 | – | – | – | – | – | – | 123 | – | – |
